15 compounds from ChEMBL document CHEMBL1122698, “Selective delivery of cytotoxic compounds to cells by the LDL pathway” (1984) can be followed below.

Holding throughout (assay type): functional
Experiment [1] is filed under the species Homo sapiens. In words: (§1) The compound was tested for the toxicity of normal +r-LDL, measured by its ability to inhibit the growth of normal human fibroblasts or chinese hamster ovary (CHO) cells, at concentration 10 ug/mL. In a few lines:
(§2)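 Compound reconstituted into LDL (r-LDL) and added to cells; concentration given as LDL protein, roughly equal to compound concentration. Cells plated 20 000/well, left 4 h, then r-LDL added. On day 3, wells washed with PBS to remove dead cells; adherent cells fixed in 15% formalin 15 min, crystal violet stained, scored visually on a 0–6 growth scale (untreated control = 6).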

A short description of experiment [2]: The compound was tested for the toxicity of mutant+r-LDL, measured by its ability to inhibit the growth of normal human fibroblasts or chinese hamster ovary (CHO) cells, at concentration 10 ug/mL. In a few lines: as §2
For experiment [3], the species on record is Homo sapiens. The experiment is described as §1. In a few lines:
(§3)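 Normal human fibroblasts were seeded at 20 000/well and held 4 h before addition of compound-reconstituted LDL (r-LDL) or methylated r-LDL. Comparison cells with few LDL receptors were receptor-negative homozygous FH fibroblasts or V-79 CHO cells. Doses are given as LDL protein concentration. On day 3 the cells were PBS-washed, fixed with 15% formalin for 15 min and stained with crystal violet. Growth was scored visually from 0 to 6, with untreated controls at 6.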
The source holds these as a separate data set.

Experiment [4] is filed under the species Homo sapiens. Briefly: The compound was tested for the toxicity of normal+r-LDL, measured by its ability to inhibit the growth of normal human fibroblasts or chinese hamster ovary (CHO) cells, at concentration 2 ug/mL. The method in brief: as §3
The species entered for experiment [5] is Homo sapiens. In words: The compound was tested for the toxicity of normal+r-LDL, measured by its ability to inhibit the growth of normal human fibroblasts or chinese hamster ovary (CHO) cells, at concentration 10 ug/mL. The method in brief:
as §3

A short description of experiment [6]: The compound was tested for the toxicity of mutant+r-LDL, measured by its ability to inhibit the growth of normal human fibroblasts or chinese hamster ovary (CHO) cells, at concentration 2 ug/mL. The method in brief:
as §3

Experiment [7] is filed under the species Homo sapiens. In words: The compound was tested for the toxicity of normal +r-LDL, measured by its ability to inhibit the growth of normal human fibroblasts or chinese hamster ovary (CHO) cells, at concentration 20 ug/mL. In a few lines:
as §3

Experiment [8] in a line: The compound was tested for the toxicity of mutant+r-LDL, measured by its ability to inhibit the growth of normal human fibroblasts or chinese hamster ovary (CHO) cells, at concentration 20 ug/mL. In a few lines:
as §3

Experiment [9] is filed under the species Homo sapiens. In words: The compound was tested for the toxicity of normal +r-LDL, measured by its ability to inhibit the growth of normal human fibroblasts or chinese hamster ovary (CHO) cells, at concentration 0.5 ug/mL. The method in brief: as §2
Experiment [10] in a line: The compound was tested for the toxicity of mutant+r-LDL, measured by its ability to inhibit the growth of normal human fibroblasts or chinese hamster ovary (CHO) cells, at concentration 0.5 ug/mL. The method in brief: as §2
For experiment [11], the species on record is Homo sapiens. Briefly: The compound was tested for the toxicity of +r-LDL,measured by its ability to inhibit the growth of normal human fibroblasts or chinese hamster ovary (CHO) cells, at concentration 80 ug/mL. In a few lines: (§4)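 SV-40-transformed human fibroblasts (SV-589) were seeded at 20 000/well and left 4 h. They were then exposed to compound-reconstituted LDL or reconstituted methylated LDL (Me-r-LDL, not recognised by LDL receptors). Doses are given as LDL protein concentration. On day 3 the wells were PBS-washed to remove dead cells, and adherent cells were fixed with 15% formalin for 15 min and stained with crystal violet. Growth was scored visually, with untreated controls scored 4.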

The species entered for experiment [12] is Homo sapiens. In words: The compound was tested for the toxicity of +Me-r-LDL,measured by its ability to inhibit the growth of normal human fibroblasts or chinese hamster ovary (CHO) cells, at concentration 80 ug/mL. The method in brief:
as §4

The species entered for experiment [13] is Homo sapiens. In words: The compound was tested for the toxicity of normal +r-LDL, measured by its ability to inhibit the growth of normal human fibroblasts or chinese hamster ovary (CHO) cells, at concentration 80 ug/mL. In a few lines: as §3

On to `CCCCCCCC/C=C\CCCCCCCCOC(=O)N(CCCCCCCCCCCC)CC(F)F`, for which the Growth of cells (in the experiment listed under Homo sapiens [1]; in [2]) was 6 each time.
`CCCCCCCC/C=C\CCCCCCCCC(=O)O[C@H]1CC[C@@]2(C)C(=CC[C@H]3[C@@H]4CC[C@H](C(C)COC(=O)N(CCCl)CCCl)C4CC[C@@H]32)C1` (stereo partly drawn): the Growth of cells in the experiment filed under Homo sapiens [3] was 0; in experiment [2], 6.
As for `CCCCCCCC/C=C\CCCCCCCCOC(=O)N(CCCl)CCCl`, the Growth of cells in the experiment filed under Homo sapiens [4] was 2; in the experiment filed under Homo sapiens [5], 0; in experiment [6], 5; in experiment [2], 0.
`CCCCCCCC/C=C\CCCCCCCCC(=O)O[C@H]1CC[C@@]2(C)C(=CC[C@H]3[C@@H]4CC[C@H](C(C)COC(=O)N5CCOC(CCCCCCCCCCCC)C5)C4CC[C@@H]32)C1` (stereo partly drawn): the Growth of cells (in the experiment listed under Homo sapiens [1]; in experiment [2]) was 6 each time.
On to `CCCCCCCC/C=C\CCCCCCCCNC(=O)C(C)[C@H]1CC[C@@H]2C1CC[C@H]1[C@H]2CC=C2C[C@@H](OC(=O)CCCCCCCC/C=C\CCCCCCCC)CC[C@@]21C` (stereo partly drawn), for which the Growth of cells (in the experiment listed under Homo sapiens [7]; in experiment [8]) was 6 each time.
For `CC(C)CCCC(C)C1CCC2C3CC=C4CC(OC(=O)Cc5ccc(N(CCCl)CCCl)cc5)CCC4(C)C3CCC12C` (stereo not drawn), the Growth of cells (in the experiment listed under Homo sapiens [7]; in experiment [8]) was 6 in each case.
As to `CC1=C(/C=C/C(C)=C/C=C/C(C)=C\CN2CCOCC2)C(C)(C)CCC1`, the Growth of cells (in the experiment listed under Homo sapiens [9]; in experiment [10]) was 0 throughout.
As to `CCCCCCCC/C=C\CCCCCCCCC(=O)O[C@H]1CC[C@@]2(C)C(=CC[C@H]3[C@@H]4CC[C@H](C(C)COC(=O)CCCc5ccc(N(CCCl)CCCl)cc5)C4CC[C@@H]32)C1` (stereo partly drawn), the Growth of cells in the experiment filed under Homo sapiens [11] stood at 4; in the experiment filed under Homo sapiens [12] it was 4; in the experiment filed under Homo sapiens [13], 6.
With `CCCCCCCC/C=C\CCCCCCCCC(=O)O[C@H]1CC[C@@]2(C)C(=CC[C@H]3[C@@H]4CC[C@H](C(C)CCCOC(=O)CCCc5ccc(N(CCCl)CCCl)cc5)C4CC[C@@H]32)C1` (stereo partly drawn), the Growth of cells in the experiment filed under Homo sapiens [11] and in the experiment listed under Homo sapiens [12] was 4 in each case.
Take `CCCCCCCC/C=C\CCCCCCCCOC(=O)N(CCCCCCCCCCCC)CC(F)(F)F`: the Growth of cells (in the experiment filed under Homo sapiens [3]; in [2]) was 6 throughout.
In the case of `CCCCCCCC/C=C\CCCCCCCCOC(=O)N1CCOC(CCCCCCCCCCCC)C1` (stereo not drawn), the Growth of cells (in the experiment filed under Homo sapiens [1]; in [2]) was 6 in each case.
`CCCCCCCC/C=C\CCCCCCCCN1CC(C)OC(C)C1` (stereo not drawn): the Growth of cells (in the experiment listed under Homo sapiens [9]; in [10]) was 0 each time.
`CCCCCCCC/C=C\CCCCCCCCC(=O)O[C@H]1CC[C@@]2(C)C(=CC[C@H]3[C@@H]4CC[C@H](C(C)C(=O)N5CCOC(CCCCCCCCCCCC)C5)C4CC[C@@H]32)C1` (stereo partly drawn): the Growth of cells (in the experiment listed under Homo sapiens [9]; in [10]) was 6 throughout.
For the compound `CCCCCCCC/C=C\CCCCCCCCN1CCOCC1`, the Growth of cells in the experiment listed under Homo sapiens [9] is 0; in [10], 1.
Consider `CCCCCCCC/C=C\CCCCCCCCC(=O)O[C@H]1CC[C@@]2(C)C(=CC[C@H]3[C@@H]4CC[C@H](C(C)COC(=O)NCCCCCCCCCCCC)C4CC[C@@H]32)C1` (stereo partly drawn), for which the Growth of cells (in the experiment listed under Homo sapiens [1]; in experiment [2]) was 6 throughout.
